Measurements taken from BindingDB's records for doi:10.1021/acs.jmedchem.9b01336 (University of Naples Federico II, 2020).

What was measured:
[1] = biological target: T1, Proto-oncogene tyrosine-protein kinase receptor Ret (Homo sapiens, UniProt P07949); test: Inhibition of RET isoform 9 M918T mutant in human MZ-CRC-1 cells assessed as reduction in cell proliferation supplemented with fresh medium containing compound for every 2 to 3 days and measured during compound dosing
Summary of the method: (§1)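 TT (200000/well) or MZ-CRC-1 (100000/well) seeded in 10% FCS; drug or vehicle from next day, refreshed every 2–3 days; counted every 2–3 days; IC50 by curve fitting of last-day growth.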
Target sequence in this assay (P07949 29-1114 M918T limits assumed): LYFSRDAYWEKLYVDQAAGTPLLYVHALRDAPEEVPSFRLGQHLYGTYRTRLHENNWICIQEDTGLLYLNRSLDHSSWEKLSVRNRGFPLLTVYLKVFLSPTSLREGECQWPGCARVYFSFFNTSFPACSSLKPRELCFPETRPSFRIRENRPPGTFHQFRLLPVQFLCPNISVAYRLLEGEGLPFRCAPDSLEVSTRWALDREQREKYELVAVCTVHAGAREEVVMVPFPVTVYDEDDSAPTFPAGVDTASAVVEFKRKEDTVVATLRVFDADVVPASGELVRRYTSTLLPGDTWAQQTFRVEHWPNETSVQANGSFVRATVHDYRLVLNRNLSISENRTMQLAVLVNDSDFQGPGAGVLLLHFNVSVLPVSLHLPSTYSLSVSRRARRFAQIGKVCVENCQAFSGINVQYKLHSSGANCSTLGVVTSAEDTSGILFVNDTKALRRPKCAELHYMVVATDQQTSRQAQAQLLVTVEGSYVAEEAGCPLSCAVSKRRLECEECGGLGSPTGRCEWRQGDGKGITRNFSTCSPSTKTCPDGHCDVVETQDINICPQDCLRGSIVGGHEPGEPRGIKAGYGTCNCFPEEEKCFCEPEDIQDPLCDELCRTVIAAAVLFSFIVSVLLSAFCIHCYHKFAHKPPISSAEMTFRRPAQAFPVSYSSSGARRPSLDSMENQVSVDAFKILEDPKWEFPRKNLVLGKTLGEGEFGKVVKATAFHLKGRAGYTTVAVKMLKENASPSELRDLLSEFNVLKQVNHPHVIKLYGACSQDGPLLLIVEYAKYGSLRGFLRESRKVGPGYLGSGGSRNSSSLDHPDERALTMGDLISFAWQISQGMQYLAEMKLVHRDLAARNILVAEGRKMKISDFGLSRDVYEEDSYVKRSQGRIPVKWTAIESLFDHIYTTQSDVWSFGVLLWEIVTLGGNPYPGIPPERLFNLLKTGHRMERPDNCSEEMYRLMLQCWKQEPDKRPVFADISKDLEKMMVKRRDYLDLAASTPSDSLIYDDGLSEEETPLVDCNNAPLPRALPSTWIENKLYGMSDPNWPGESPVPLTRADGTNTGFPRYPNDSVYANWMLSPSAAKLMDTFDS

[2] = biological target: T1, Proto-oncogene tyrosine-protein kinase receptor Ret; test: Inhibition of RET isoform 9 C634W mutant in human TT cells assessed as reduction in cell proliferation supplemented with fresh medium containing compound for every 2 to 3 days and measured during compound dosing; summary of the method: as §1
Target sequence in this assay (P07949 29-1114 C634W limits assumed): as the sequence (P07949 29-1114 M918T limits assumed) above, with C606W, T890M counted along it

[3] = biological target: T1, Proto-oncogene tyrosine-protein kinase receptor Ret; test: Inhibition of CCDC6/RET in human TPC1 cells assessed as reduction in cell proliferation supplemented with fresh medium containing compound for every 2 to 3 days and measured during compound dosing
Target sequence in this assay (P07949 whole entry, looked up, canonical isoform): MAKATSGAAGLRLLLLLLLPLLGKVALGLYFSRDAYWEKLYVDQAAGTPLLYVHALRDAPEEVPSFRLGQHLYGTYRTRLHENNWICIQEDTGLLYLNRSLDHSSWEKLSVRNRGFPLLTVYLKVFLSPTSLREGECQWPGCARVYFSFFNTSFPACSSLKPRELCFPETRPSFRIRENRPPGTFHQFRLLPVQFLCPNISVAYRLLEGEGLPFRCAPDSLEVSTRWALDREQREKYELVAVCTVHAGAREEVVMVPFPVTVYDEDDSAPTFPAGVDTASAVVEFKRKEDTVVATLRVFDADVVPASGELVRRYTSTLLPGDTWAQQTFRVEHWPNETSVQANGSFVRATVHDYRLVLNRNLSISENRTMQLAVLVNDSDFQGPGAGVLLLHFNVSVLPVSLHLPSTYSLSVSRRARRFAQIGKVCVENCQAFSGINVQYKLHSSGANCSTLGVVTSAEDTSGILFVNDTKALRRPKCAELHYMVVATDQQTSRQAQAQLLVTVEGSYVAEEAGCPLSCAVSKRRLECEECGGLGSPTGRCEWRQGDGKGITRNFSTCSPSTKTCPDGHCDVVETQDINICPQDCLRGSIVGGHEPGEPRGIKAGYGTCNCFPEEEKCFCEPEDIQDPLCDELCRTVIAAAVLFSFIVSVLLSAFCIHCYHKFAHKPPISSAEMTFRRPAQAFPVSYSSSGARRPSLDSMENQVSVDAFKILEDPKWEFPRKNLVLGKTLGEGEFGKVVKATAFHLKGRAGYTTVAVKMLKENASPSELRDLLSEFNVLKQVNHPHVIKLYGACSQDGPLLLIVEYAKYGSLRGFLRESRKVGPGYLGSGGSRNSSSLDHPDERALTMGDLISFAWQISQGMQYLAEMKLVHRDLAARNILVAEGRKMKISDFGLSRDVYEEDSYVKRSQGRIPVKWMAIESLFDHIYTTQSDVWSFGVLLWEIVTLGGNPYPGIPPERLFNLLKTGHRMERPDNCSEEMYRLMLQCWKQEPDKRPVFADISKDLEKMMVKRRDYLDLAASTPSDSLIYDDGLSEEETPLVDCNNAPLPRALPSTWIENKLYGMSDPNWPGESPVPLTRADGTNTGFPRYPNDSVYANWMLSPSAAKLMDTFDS

[4] = biological target: T1, Proto-oncogene tyrosine-protein kinase receptor Ret; test: Inhibition of CCDC6/RET in human LC2/ad cells assessed as reduction in cell proliferation supplemented with fresh medium containing compound for every 2 to 3 days and measured during compound dosing
Target sequence in this assay (P07949 whole entry, looked up, canonical isoform): as above

[5] = Inhibition of RET isoform 15 C634R mutant (unknown origin) expressed in mouse BAF3 cells assessed as reduction in cell proliferation supplemented with fresh medium containing compound for every 2 to 3 days and measured daily
[6] = Inhibition of RET isoform 15 M918T mutant (unknown origin) expressed in mouse BAF3 cells assessed as reduction in cell proliferation supplemented with fresh medium containing compound for every 2 to 3 days and measured daily
[7] = Inhibition of RET isoform 9 C634Y mutant (unknown origin) expressed in mouse NIH/3T3 cells assessed as reduction in cell proliferation supplemented with fresh medium containing compound for every 2 to 3 days measured at 2 days interval during compound dosing

IC50 [1]: 0.67 nM
IC50 [2]: 0.67 nM
IC50 [3]: 0.67 nM
IC50 [4]: 0.67 nM
IC50 [5]: 1.7 nM
IC50 [6]: 1.6 nM
IC50 [7]: 4.2 nM
Structure (SMILES): CC(C)(C)c1cc(NC(=O)Cc2ccc(-n3cnc4cc(-c5ccc(S(C)(=O)=O)cc5)ccc43)cc2)no1
